One block for each compound: values may come before it. Calls of active or inactive are those of the source. No cut-off for these calls is given here.
What was measured:
Homo sapiens [1] = species: Homo sapiens; experiment: Antiinflammatory activity against human primary chondrocytes assessed as inhibition of IL-1beta-induced NO production at 10 to 25 ug/ml after 30 mins by Griess method; assay type: functional
[2] = Antiinflammatory activity against human primary chondrocytes assessed as inhibition of IL-1beta-induced NO production at 200 ug/ml after 30 mins by Griess method relative to IL-1beta treated control; values are per cent of control; conditions: 0.5 h
Homo sapiens [3] = species: Homo sapiens; experiment: Inhibition of NFkappaB activation in human primary chondrocytes assessed as reduction of IL-1beta-induced MMP1 mRNA expression at 200 ug/ml by quantitative RT-PCR analysis relative to IL-1beta treated control; assay type: cell-based
Method in brief: (§1)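 Serum-starved primary human chondrocytes exposed 12 h to IL-1β 10 ng/mL with or without 200 μg/mL compound, the compound added 30 min before the stimulus. MMP-1 and MMP-13 mRNA quantified by RT-PCR and expressed versus IL-1β-treated cells. Mean ± SEM of at least four independent experiments; paired t test.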

C28/I2 [4] = experiment: Inhibition of NFkappaB activation in human C28/I2 cells assessed as reduction of IL-1beta-induced IkappaBalpha phosphorylation at 200 ug/ml after 30 mins by Western blotting analysis relative to IL-1beta treated control; values are per cent of control
[5] = Chondroprotective activity in human primary chondrocytes assessed as effect on IL-1beta-induced collagen2/1 mRNA expression at 200 ug/ml by quantitative RT-PCR analysis relative to IL-1beta treated control; assay type: functional
Method in brief: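 Primary human chondrocytes treated 24 h with IL-1β 10 ng/mL with or without 200 μg/mL compound after a 30 min pretreatment; TIMP-1, collagen I and collagen II mRNA measured by RT-PCR relative to IL-1β-only cells. The collagen II/collagen I mRNA ratio served as a differentiation index. Mean ± SEM of ≥4 independent experiments; paired t test.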

Homo sapiens [6] = species: Homo sapiens; experiment: Antiinflammatory activity against human primary chondrocytes assessed as inhibition of IL-1beta-induced iNOS mRNA expression after 30 mins by Western blotting analysis relative to IL-1beta treated control; assay type: functional
[7] = molecular target: T1, c-Jun N-terminal kinase, JNK (Homo sapiens) (UniProt P45983+P53779+P45984); experiment: Inhibition of JNK activation in human primary chondrocytes assessed as reduction of IL-1beta-induced MMP13 mRNA expression at 200 ug/ml by quantitative RT-PCR analysis relative to IL-1beta treated control; assay type: cell-based; method in brief: as §1
C28/I2 [8] = experiment: Inhibition of NFkappaB activation in human C28/I2 cells assessed as reduction of IL-1beta-induced protein-DNA complex formation at 200 ug/ml after 30 mins by ELISA relative to IL-1beta treated control; assay type: cell-based
Method in brief: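 C28/I2 cells pretreated 30 min ± 200 μg/mL compound, then IL-1β 10 ng/mL for 30 min. Nuclear extracts incubated with biotinylated NF-κB consensus oligonucleotide in a colorimetric ELISA-type binding assay; absorbance taken as amount of active NF-κB–DNA complexes. Specificity checked with 10-fold molar excess of unlabeled wild-type or mutant oligonucleotide. Mean ± SEM, four experiments.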

[9] = molecular target: MAP kinase p38 (Homo sapiens) (UniProt O15264+Q15759+Q16539+P53778); experiment: Inhibition of IL-1beta-induced p38 MAPK phosphorylation in human primary chondrocytes at 200 ug/ml by Western blotting analysis relative to IL-1beta treated control; assay type: cell-based
[10] = molecular target: T1, c-Jun N-terminal kinase, JNK (Homo sapiens); experiment: Inhibition of JNK activation in human primary chondrocytes assessed as reduction of IL-1beta-induced MMP1 mRNA expression at 200 ug/ml by quantitative RT-PCR analysis relative to IL-1beta treated control; assay type: cell-based; method in brief: as §1
[11] = Antiinflammatory activity against human primary chondrocytes assessed as IL-1beta-induced iNOS protein expression level after 30 mins by Western blotting analysis relative to IL-1beta treated control
Homo sapiens [12] = species: Homo sapiens; experiment: Antiinflammatory activity against human primary chondrocytes assessed as inhibition of IL-1beta-induced NO production after 30 mins by Griess method; assay type: functional
[13] = molecular target: T1, c-Jun N-terminal kinase, JNK (Homo sapiens); experiment: Inhibition of IL-1beta-induced JNK phosphorylation in human primary chondrocytes at 200 ug/ml by Western blotting analysis relative to IL-1beta treated control; assay type: cell-based; conditions: values are per cent of control
Homo sapiens [14] = species: Homo sapiens; experiment: Inhibition of NFkappaB activation in human primary chondrocytes assessed as reduction of IL-1beta-induced MMP13 mRNA expression at 200 ug/ml by quantitative RT-PCR analysis relative to IL-1beta treated control; assay type: cell-based; method in brief: as §1
Homo sapiens [15] = species: Homo sapiens; experiment: Antiinflammatory activity against human primary chondrocytes assessed as inhibition of IL-1beta-induced iNOS protein expression level after 30 mins by Western blotting analysis relative to IL-1beta treated control; assay type: functional
Method in brief: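 Serum-starved primary human chondrocytes pretreated 30 min with compound in DMSO (≤0.1% final), then IL-1β 10 ng/mL for 24 h. Total extracts immunoblotted with mouse monoclonal anti-human iNOS and detected by chemifluorescence. Band intensity normalized to β-tubulin or actin and expressed relative to IL-1β alone. Mean ± SEM, ≥4 independent experiments; paired t test.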

SMILES: CC1(C)[C@@H]2CC=C(C=O)[C@H]1C2
inhibition (Homo sapiens [1]): inactive

SMILES: CC1=C[C@@H](O)[C@@H]2C[C@@H]1C2(C)C
inhibition (Homo sapiens [1]): inactive

SMILES: CC1=CCC2CC1C2(C)C (racemic) [ALPHA-PINENE]
level, % of control at 200 µg/mL [2]: 40.6%

inhibition [7]: Active
inhibition [9]: inactive
inhibition [10]: Active
response, % of control [13]: 51.3%
SMILES: CC1=CC[C@@H]2C[C@H]1C2(C)C [1R-(+)-ALPHA-PINENE]
level, % of control at 200 µg/mL [2]: 31.5%
inhibition (Homo sapiens [3]): Active
level, % of control (C28/I2 [4]): 33.6%
fold change (FC) [5]: 2.6
inhibition (Homo sapiens [6]): Active
inhibition (C28/I2 [8]): Active
Activity [11]: 24.4%
inhibition (Homo sapiens [12]): Dose-dependent effect
inhibition (Homo sapiens [14]): Active

SMILES: CC1(C)[C@H]2CC[C@@H](CO)[C@H]1C2
inhibition (Homo sapiens [1]): inactive

SMILES: C=C1CCC2CC1C2(C)C (racemic) [BETA-PINENE]
level, % of control at 200 µg/mL [2]: 76.8%

SMILES: C[C@H]1CC[C@H]2C[C@@H]1C2(C)C
inhibition (Homo sapiens [15]): Active
inhibition (Homo sapiens [1]): inactive

SMILES: C=C1C(O)CC2CC1C2(C)C (configuration not stated)
inhibition (Homo sapiens [1]): inactive

inhibition [9]: inactive
response, % of control [13]: 65.8%
SMILES: CC1=CC[C@H]2C[C@@H]1C2(C)C
level, % of control at 200 µg/mL [2]: 58.1%
level, % of control (C28/I2 [4]): 58.4%
inhibition (Homo sapiens [15]): Active

SMILES: CC1(C)C2CC=C(CO)C1C2 (configuration not stated)
inhibition (Homo sapiens [1]): inactive
